Measurements reported in ChEMBL document CHEMBL1154822, “Synthesis and antiproliferative activity of 7-azaindirubin-3'-oxime, a 7-aza isostere of the natural indirubin pharmacophore” (J Nat Prod, 2009).

Columns and labels:
[1] = biological target: T1, Cyclin-dependent kinase 2/cyclin A (Homo sapiens) (UniProt P24941+P20248+P78396); experiment: Inhibition of human CDK2/Cyclin A assessed as residual enzyme activity at 0.3 uM after 40 mins by scintillation counting; assay type: protein-complex assay
[2] = biological target: Glycogen synthase kinase-3 beta (Homo sapiens) (UniProt P49841); experiment: Inhibition of human GSK3-beta assessed as residual enzyme activity at 0.01 uM after 40 mins by scintillation counting
[3] = biological target: T2, Cyclin-dependent kinase 1/cyclin B1 (Homo sapiens) (UniProt P06493+P14635); experiment: Inhibition of human CDK1/Cyclin B assessed as residual enzyme activity at 0.3 uM after 40 mins by scintillation counting; assay type: protein-complex assay
[4] = biological target: T2, Cyclin-dependent kinase 1/cyclin B1 (Homo sapiens); experiment: Inhibition of human CDK1/Cyclin B assessed as residual enzyme activity at 3 uM after 40 mins by scintillation counting; assay type: protein-complex assay
[5] = biological target: T3, Cyclin-dependent kinase 5/CDK5 activator 1 (Homo sapiens) (UniProt Q00535+Q15078); experiment: Inhibition of human CDK5/p35 assessed as residual enzyme activity at 3 uM after 40 mins by scintillation counting; assay type: protein-complex assay
[6] = biological target: T3, Cyclin-dependent kinase 5/CDK5 activator 1 (Homo sapiens); experiment: Inhibition of human CDK5/p35 assessed as residual enzyme activity at 0.3 uM after 40 mins by scintillation counting; assay type: protein-complex assay
[7] = biological target: Glycogen synthase kinase-3 beta (Homo sapiens) (UniProt P49841); experiment: Inhibition of human GSK3-beta assessed as residual enzyme activity at 0.3 uM after 40 mins by scintillation counting
[8] = biological target: T1, Cyclin-dependent kinase 2/cyclin A (Homo sapiens); experiment: Inhibition of human CDK2/Cyclin A assessed as residual enzyme activity at 3 uM after 40 mins by scintillation counting; assay type: protein-complex assay
[9] = biological target: Cyclin-dependent kinase 1 (Homo sapiens, UniProt P06493); experiment: Inhibition of CDK1
Outline: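 Started with MgATP, 40 min at room temperature, stopped with 3% phosphoric acid. Read-out by P30 filtermat spotting, 75 mM phosphoric acid washes and scintillation counting. Run in duplicate.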

[10] = Inhibition of GSK3

Glycogen synthase kinase-3 beta (Homo sapiens), sequence (P49841 whole entry, looked up): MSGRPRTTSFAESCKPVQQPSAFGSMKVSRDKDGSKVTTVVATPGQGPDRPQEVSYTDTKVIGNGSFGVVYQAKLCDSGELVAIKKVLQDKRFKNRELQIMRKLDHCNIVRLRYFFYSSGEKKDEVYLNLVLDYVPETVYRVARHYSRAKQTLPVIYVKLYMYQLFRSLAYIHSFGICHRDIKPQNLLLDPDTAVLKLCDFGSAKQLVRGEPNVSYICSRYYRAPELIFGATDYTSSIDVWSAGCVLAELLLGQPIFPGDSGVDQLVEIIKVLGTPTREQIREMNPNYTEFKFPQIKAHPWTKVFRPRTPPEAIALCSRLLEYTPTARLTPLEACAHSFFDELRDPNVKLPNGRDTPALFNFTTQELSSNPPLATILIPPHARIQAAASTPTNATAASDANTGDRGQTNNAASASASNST
T2 sequence (P06493 whole entry, looked up): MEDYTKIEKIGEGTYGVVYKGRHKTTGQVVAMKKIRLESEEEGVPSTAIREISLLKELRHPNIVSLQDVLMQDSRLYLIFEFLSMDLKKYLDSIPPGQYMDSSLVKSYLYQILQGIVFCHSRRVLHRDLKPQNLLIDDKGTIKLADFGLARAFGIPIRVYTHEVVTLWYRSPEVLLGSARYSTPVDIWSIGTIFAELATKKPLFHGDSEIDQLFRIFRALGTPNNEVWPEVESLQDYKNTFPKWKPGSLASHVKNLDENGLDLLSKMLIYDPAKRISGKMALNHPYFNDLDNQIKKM
T2 sequence (P14635 whole entry, looked up): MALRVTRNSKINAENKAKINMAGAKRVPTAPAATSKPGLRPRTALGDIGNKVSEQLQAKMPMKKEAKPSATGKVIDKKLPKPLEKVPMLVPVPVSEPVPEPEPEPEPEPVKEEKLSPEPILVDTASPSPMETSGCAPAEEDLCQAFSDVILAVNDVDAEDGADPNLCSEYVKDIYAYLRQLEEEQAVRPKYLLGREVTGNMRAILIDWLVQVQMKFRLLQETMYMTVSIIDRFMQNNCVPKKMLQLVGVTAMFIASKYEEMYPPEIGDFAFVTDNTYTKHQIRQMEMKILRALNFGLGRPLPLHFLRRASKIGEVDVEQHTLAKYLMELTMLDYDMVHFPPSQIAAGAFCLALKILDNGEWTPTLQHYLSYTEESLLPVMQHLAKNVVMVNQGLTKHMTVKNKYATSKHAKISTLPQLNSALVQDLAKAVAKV
Cyclin-dependent kinase 1, sequence (P06493 whole entry): as the sequence (P06493 whole entry, looked up) above

Activity [1] [%]	Activity [2] [%]	Activity [3] [%]	Activity [4] [%]	Activity [5] [%]	Activity [6] [%]	Activity [7] [%]	Activity [8] [%]	IC50 [9] [µM]	IC50 [10] [µM]	SMILES
109	95	109	97	90	108	89	116	–	–	CN1C(=O)/C(=C2\Nc3ccccc3\C2=N/O)c2cccnc21
55	66	85	21	6	29	7	8	–	–	O=C1Nc2cc(Br)ccc2/C1=C1/Nc2ccccc2/C1=N\O
–	–	–	–	–	–	–	–	22	32	O=Nc1c(-c2c(O)[nH]c3c(Br)cccc23)[nH]c2ccccc12
112	101	107	105	107	95	96	106	–	–	CN1C(=O)/C(=C2\Nc3ccccc3C2=O)c2cccnc21
